Hits are enriched below; roughly 1.6% of the tested compounds scored in any of these assays.
ATG4B inhibitor: ATG4B protease inhibitors, primary screen, biochemical, fluorescence, uHTS; 340,000 compounds, 0.51% hits; ATG4B cleavage of LC3-PLA2, NBD-HPC fluorescence, 1 h; AID 504462, 2011; inhibition, % at 8.33 µM; in the data active = inhibition above about 40%
Target sequence (Q9Y4P1 whole entry, looked up): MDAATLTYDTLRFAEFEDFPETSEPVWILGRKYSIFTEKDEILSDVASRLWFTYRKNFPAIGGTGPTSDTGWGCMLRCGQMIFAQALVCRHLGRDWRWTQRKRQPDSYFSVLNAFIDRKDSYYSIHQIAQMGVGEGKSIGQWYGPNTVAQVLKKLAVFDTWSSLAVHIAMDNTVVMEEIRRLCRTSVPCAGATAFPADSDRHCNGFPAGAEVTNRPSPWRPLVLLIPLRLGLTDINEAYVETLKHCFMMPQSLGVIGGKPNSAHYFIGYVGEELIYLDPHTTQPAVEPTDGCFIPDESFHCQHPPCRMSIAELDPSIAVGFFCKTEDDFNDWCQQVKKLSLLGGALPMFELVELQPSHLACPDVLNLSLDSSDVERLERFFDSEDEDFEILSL
PKA-R2B activ: activators of PKA-R2B holoenzyme, primary screen, biochemical, fluorescence polarization, Cy5-IP20, human | activation, % at 11.4 µM | cAMP-dependent protein kinase catalytic subunit beta (Homo sapiens) + cAMP-dependent … | 340,000 compounds, 0.079% hits | AID 504700, 2011 | PKA-R2B holoenzyme dissociation; R2B truncated from residue 108, S112A mutant; 0% DMSO only, 100% 113 µM cGMP;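 active = activation above a cutoff set at the mean over all compounds plus 3 SD, cut at about 18% in these data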;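 also: higher means more holoenzyme dissociation and a rise in polarization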
PfG6PD inh: PfG6PD enzyme inhibitors, primary screen, biochemical, fluorescence intensity, uHTS; glucose-6-phosphate dehydrogenase-6-phosphogluconolactonase (Plasmodium falciparum 3D7); PfGluPho enzyme, NADPH resazurin-diaphorase fluorescence; inhibition, % at 20 µM; 350,000 compounds, 0.78% hits; AID 504690, 2011;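 active = inhibition reaching at least a set limit at 20 µM in the primary screen, cut at about 59% in these data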;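 also: 0% = DMSO wells with substrate and 100% = DMSO wells lacking glucose-6-phosphate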
PKA-R1A act: activators of PKA-R1A holoenzyme, primary screen, biochemical, fluorescence polarization, Cy5-IP20, bovine R1A, mouse PKAc; cAMP-dependent protein kinase type I-alpha regulatory subunit (Bos taurus) + …; AID 504707, 2011; activation, % at 11.4 µM; PKA-R1A dissociation; scaled: DMSO 0%, 113 µM cGMP 100%; 340,000 compounds, 0.083% hits;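 active = percent activation above the mean of all tested compounds plus 3 SD, cut at about 19% in these data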;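 also: higher means more PKAc released from R1A so a rise in polarization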
HKDC1 inhibitor: HKDC1 hexokinase inhibitors, primary screen, biochemical, fluorescence, uHTS; 340,000 compounds, 0.16% hits; inhibition, % at 20 µM; Q2TB90; recombinant HKDC1, G6PDH/diaphorase resazurin coupled fluorescence; AID 493160, 2011;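 active = inhibition above about 35% when tested at 20 µM, limit read from the data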;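 also: plate controls were DMSO wells with enzyme for no effect and DMSO wells lacking enzyme for full effect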
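Material: recombinant HKDC1 hexokinase; Amount: HKDC1 at 5 µg/mL; Medium: Tris pH 8.0 buffer with MgCl2, Tween-20, BSA, BME; Schedule: 90 min reaction incubation at room temperature, dark; Technique: coupled resazurin fluorescence, excitation 525 nm, emission 613 nm.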
T cell modulator: modulators of CD8 T cell-vesicle binding, primary screen, mouse 2C CD8+ T cells, flow cytometry; 2C CD8+ T cell-vesicle binding; stronger effect = lower value; response (vesicle binding), % at 7 µM; 330,000 compounds, 0.068% hits;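 active = response, share of CD8 T cells binding vesicles, and their 90th percentile fluorescence all below set limits, cut at about 80% in these data, passing the limit was not always enough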;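 also: values below 100% mean blocked vesicle binding to the CD8+ T cells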
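Also added: QL9-peptide-loaded Drosophila micro-vesicles bearing Ld, ICAM-1 and B7-1; Test system: purified 2C TCR transgenic mouse naive CD8+ T cells; Measured by: cytometric PE anti-B7-1 and Alexa647 anti-CD8 signals after 1% paraformaldehyde fixation; Timing: binding step 1.5 h, 37 °C, antibody labelling 20 min, ice.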
PLA2 ctr: PLA2 enzyme inhibition, counter-screen for ATG4B inhibitor project, biochemical, single concentration, uHTS hits. inhibition, % at 8.33 µM. shares compounds with ATG4B inhibitor. 1,600 compounds, 66% hits. purified PLA2, NBD-C6-HPC fluorescence, 45 min; in the data active = inhibition above about 50%
Target sequence (P04054 whole entry, looked up): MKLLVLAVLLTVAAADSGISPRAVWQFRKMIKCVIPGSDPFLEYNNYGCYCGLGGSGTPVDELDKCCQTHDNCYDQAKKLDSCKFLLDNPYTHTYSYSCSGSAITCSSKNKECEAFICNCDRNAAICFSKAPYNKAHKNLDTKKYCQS
The depositor's hits bear a star.

Results for Cc1ccc(CCNC(=O)Cn2ccc3cc(S(=O)(=O)N4CCCC4)ccc32)cc1 ?
ATG4B inhibitor: -11.7; PKA-R2B activ: 1.8; PfG6PD inh: -26.9; PKA-R1A act: 1.1; HKDC1 inhibitor: -11.2; T cell modulator: 237.5

How did Cc1ccc(N2CC(O)=C(c3nc4ccccc4c(=O)[nH]3)C2=N)cc1C do in these assays?
ATG4B inhibitor: 45.8*; PKA-R2B activ: -2.7; PfG6PD inh: 1.1; PKA-R1A act: 3.2; HKDC1 inhibitor: 6.5; T cell modulator: 182.5; PLA2 ctr: 38.3

What do the screens show for `CCN(CC)c1ccc(C(=O)N/N=C(\C)c2ccc(O)cc2)cc1`?
ATG4B inhibitor: 35.5; PKA-R2B activ: -3.5; PfG6PD inh: -1.7; PKA-R1A act: -2.7; HKDC1 inhibitor: -4.8; T cell modulator: 215.1

How did O=C(CSc1ncccn1)Nc1ccc2[nH]c(=O)[nH]c2c1 do in these assays?
ATG4B inhibitor: -6.0; PKA-R2B activ: -9.9; PfG6PD inh: 25.1; PKA-R1A act: -6.1; HKDC1 inhibitor: 0.6; T cell modulator: 275.6

Results for CC1=NN(c2ccc(C(=O)O)cc2)C(=O)/C1=C\c1ccc(OC(=O)c2cccs2)cc1 ?
ATG4B inhibitor: 85.0*; PKA-R2B activ: -5.4; PfG6PD inh: 17.2; PKA-R1A act: -1.7; HKDC1 inhibitor: 8.9; T cell modulator: 159.8; PLA2 ctr: 70.0*

How did COc1ccccc1/C=C/C(=O)NCC(=O)N/N=C/c1ccccc1 do in these assays?
ATG4B inhibitor: -4.4; PKA-R2B activ: -3.2; PfG6PD inh: -8.4; PKA-R1A act: 2.4; HKDC1 inhibitor: 1.0; T cell modulator: 106.5

What do the screens show for `Cc1sc2nc(C3CC3)nc(N3CCN(C(=O)c4ccccc4F)CC3)c2c1C`?
ATG4B inhibitor: 54.5*; PKA-R2B activ: -7.5; PfG6PD inh: 7.2; PKA-R1A act: -8.1; HKDC1 inhibitor: 3.6; T cell modulator: 180.9; PLA2 ctr: 71.5*

Results for CCc1cccc(C)c1NC(=O)COC(=O)c1c2c(nc3ccccc13)/C(=C\c1cccs1)CCC2 ?
ATG4B inhibitor: 46.2*; PKA-R2B activ: -1.1; PfG6PD inh: 19.4; PKA-R1A act: -6.9; HKDC1 inhibitor: -4.0; T cell modulator: 229.4; PLA2 ctr: 47.1

How did Cc1ccc(OCc2nnc(SCC(=O)c3ccccc3)n2-c2ccccc2)cc1 do in these assays?
ATG4B inhibitor: 74.5*; PKA-R2B activ: -8.3; PfG6PD inh: 2.8; PKA-R1A act: -16.8; HKDC1 inhibitor: 11.0; T cell modulator: inactive; PLA2 ctr: 77.6*

How did Cc1c(Cl)cccc1NC(=S)NCc1cccs1 do in these assays?
ATG4B inhibitor: 57.1*; PKA-R2B activ: 4.6; PfG6PD inh: -10.8; PKA-R1A act: 1.2; HKDC1 inhibitor: -4.5; T cell modulator: 486.8; PLA2 ctr: 68.8*

Results for COc1ccc2[nH]c3c(c2c1)CCNC3=O ?
ATG4B inhibitor: -5.6; PKA-R2B activ: -6.1; PfG6PD inh: 10.4; PKA-R1A act: 6.3; HKDC1 inhibitor: -0.3; T cell modulator: 176.4

Results for CCC1=NN(C(=O)c2cccc([N+](=O)[O-])c2)C(O)(c2ccc(C)cc2)C1 (stereo not drawn) ?
ATG4B inhibitor: 53.9*; PKA-R2B activ: 3.5; PfG6PD inh: -10.4; PKA-R1A act: -4.4; HKDC1 inhibitor: -9.3; T cell modulator: 432.7; PLA2 ctr: 60.2*

What do the screens show for `COCCn1c(SCc2cc(C(C)=O)ccc2OC)nc2cc(Cl)ccc2c1=O`?
ATG4B inhibitor: 63.0*; PKA-R2B activ: -7.9; PfG6PD inh: -3.9; PKA-R1A act: 10.8; HKDC1 inhibitor: -11.5; T cell modulator: 368.1; PLA2 ctr: 63.0*

What do the screens show for `COc1ccc(-n2c(SC(CN3CCCCC3)CN3CCCC3=O)nc3ccccc3c2=O)cc1` (stereo not drawn)?
ATG4B inhibitor: 62.6*; PKA-R2B activ: -9.3; PfG6PD inh: 10.8; PKA-R1A act: 0.0; HKDC1 inhibitor: -1.0; T cell modulator: inactive; PLA2 ctr: 66.6*

How did O=c1c2ccccc2nc(SCc2nnc(-c3ccccc3)o2)n1-c1ccccc1 do in these assays?
ATG4B inhibitor: 72.3*; PKA-R2B activ: 1.7; PfG6PD inh: 10.2; PKA-R1A act: -3.5; HKDC1 inhibitor: -0.3; T cell modulator: 386.0; PLA2 ctr: 73.0*

How did COc1ccc(-n2c(=O)[nH]c3cc(C(=O)NCCc4ccccc4)ccc3c2=O)cc1OC do in these assays?
ATG4B inhibitor: -7.8; PKA-R2B activ: -6.3; PfG6PD inh: 0.9; PKA-R1A act: -3.8; HKDC1 inhibitor: 3.7; T cell modulator: 93.5

Results for COc1cc(OC)c(C2CC(=O)N3CN(c4ccccc4C)CSC3=C2C#N)cc1OC (stereo not drawn) ?
T cell modulator: 211.9

Results for CN(C(=O)CSc1nc2ccccc2o1)C1CCCCC1 ?
ATG4B inhibitor: -1.4; PKA-R2B activ: -3.1; PfG6PD inh: 6.6; PKA-R1A act: 3.4; HKDC1 inhibitor: -9.1

Results for CCN(Cc1ccccc1)S(=O)(=O)c1ccc(C(=O)N(CCCN(C)C)c2nc3cc4c(cc3s2)OCO4)cc1 ?
ATG4B inhibitor: 7.7; PKA-R2B activ: -3.7; PfG6PD inh: -0.2; PKA-R1A act: -5.5; HKDC1 inhibitor: 4.9; T cell modulator: 0.0

How did Cc1cccc(C(=O)OCC(=O)N2CCCCCC2)c1C do in these assays?
ATG4B inhibitor: 2.3; PKA-R2B activ: -8.3; PfG6PD inh: -17.1; PKA-R1A act: -12.0; HKDC1 inhibitor: -2.7; T cell modulator: 304.9

Results for CC(Sc1nnc2n1CCCCC2)C(=O)Nc1ccc(S(N)(=O)=O)cc1 (stereo not drawn) ?
ATG4B inhibitor: 1.7; PKA-R2B activ: -8.8; PfG6PD inh: 12.6; PKA-R1A act: -3.4; HKDC1 inhibitor: 0.9

What do the screens show for `O=C1C(NS(=O)(=O)c2cccs2)=C(N2CCN(c3cccc(Cl)c3)CC2)C(=O)c2ccccc21`?
ATG4B inhibitor: 45.9*; PKA-R2B activ: -9.1; PfG6PD inh: 7.2; PKA-R1A act: 3.2; HKDC1 inhibitor: 16.0; T cell modulator: 171.6; PLA2 ctr: 65.0*

How did C[N+](C)(C)CCC(=O)N1C/C(=C/c2ccccc2)C(=O)/C(=C\c2ccccc2)C1 do in these assays?
ATG4B inhibitor: 16.4; PKA-R2B activ: -6.1; PfG6PD inh: 37.8; PKA-R1A act: 11.6; HKDC1 inhibitor: 15.2

Bioassay records from PubChem.
